{
  "source": "ChEMBL document CHEMBL4732053",
  "about": "“Design, synthesis and structure-activity relationship study of novel urea compounds as FGFR1 inhibitors to treat metastatic triple-negative breast cancer” (Eur J Med Chem, 2021)",
  "key": {"D(2) dopamine receptor": {"target": "D(2) dopamine receptor (Homo sapiens, UniProt P14416)", "sequence (P14416 whole entry)": "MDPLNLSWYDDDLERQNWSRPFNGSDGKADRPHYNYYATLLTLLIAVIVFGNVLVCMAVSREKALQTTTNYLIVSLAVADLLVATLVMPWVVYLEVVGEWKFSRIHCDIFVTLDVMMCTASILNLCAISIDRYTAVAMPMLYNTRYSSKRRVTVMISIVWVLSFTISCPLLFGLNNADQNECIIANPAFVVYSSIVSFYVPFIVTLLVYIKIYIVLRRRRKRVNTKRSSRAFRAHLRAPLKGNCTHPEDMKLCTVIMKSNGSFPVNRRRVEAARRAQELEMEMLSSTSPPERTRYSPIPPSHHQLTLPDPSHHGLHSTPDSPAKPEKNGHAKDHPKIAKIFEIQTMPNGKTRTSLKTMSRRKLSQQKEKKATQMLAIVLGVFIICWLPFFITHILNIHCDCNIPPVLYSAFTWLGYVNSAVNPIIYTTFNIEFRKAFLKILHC", "experiment": "Binding affinity to dopamine D2 receptor (unknown origin) at 10 uM", "method_in_brief": "(§1)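 Primary radioligand-binding screen by the NIMH Psychoactive Drug Screening Program. Each compound was tested at a final concentration of 10 μM in triplicate or quadruplicate, and % inhibition was recorded. Data are mean ± SEM of four independent experiments. Compounds reaching at least 50% antagonist activity went on to secondary dose-response assays.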"}, "[1]": {"target": "Sodium-dependent dopamine transporter (Homo sapiens, UniProt Q01959)", "sequence (Q01959 whole entry)": "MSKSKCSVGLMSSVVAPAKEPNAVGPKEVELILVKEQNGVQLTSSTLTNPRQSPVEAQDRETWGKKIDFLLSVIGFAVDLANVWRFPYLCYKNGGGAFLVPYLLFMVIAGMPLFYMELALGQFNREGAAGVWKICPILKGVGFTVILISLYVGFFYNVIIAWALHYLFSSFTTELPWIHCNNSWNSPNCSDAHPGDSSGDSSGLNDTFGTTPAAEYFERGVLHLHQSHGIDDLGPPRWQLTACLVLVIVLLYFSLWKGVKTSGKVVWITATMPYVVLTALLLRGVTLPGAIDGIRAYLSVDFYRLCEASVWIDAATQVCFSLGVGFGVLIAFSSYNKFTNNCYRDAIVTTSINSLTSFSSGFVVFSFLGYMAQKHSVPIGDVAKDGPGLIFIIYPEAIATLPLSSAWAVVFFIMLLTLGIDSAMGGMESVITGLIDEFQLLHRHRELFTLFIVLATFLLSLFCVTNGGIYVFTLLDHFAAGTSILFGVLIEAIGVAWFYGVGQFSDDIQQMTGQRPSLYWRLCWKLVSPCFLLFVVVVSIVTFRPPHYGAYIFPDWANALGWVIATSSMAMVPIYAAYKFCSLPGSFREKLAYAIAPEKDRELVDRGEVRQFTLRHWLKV", "experiment": "Inhibition of DAT (unknown origin)"}, "D(4) dopamine receptor": {"target": "T1, D(4) dopamine receptor (Homo sapiens, UniProt P21917)", "T1 sequence (P21917 whole entry)": "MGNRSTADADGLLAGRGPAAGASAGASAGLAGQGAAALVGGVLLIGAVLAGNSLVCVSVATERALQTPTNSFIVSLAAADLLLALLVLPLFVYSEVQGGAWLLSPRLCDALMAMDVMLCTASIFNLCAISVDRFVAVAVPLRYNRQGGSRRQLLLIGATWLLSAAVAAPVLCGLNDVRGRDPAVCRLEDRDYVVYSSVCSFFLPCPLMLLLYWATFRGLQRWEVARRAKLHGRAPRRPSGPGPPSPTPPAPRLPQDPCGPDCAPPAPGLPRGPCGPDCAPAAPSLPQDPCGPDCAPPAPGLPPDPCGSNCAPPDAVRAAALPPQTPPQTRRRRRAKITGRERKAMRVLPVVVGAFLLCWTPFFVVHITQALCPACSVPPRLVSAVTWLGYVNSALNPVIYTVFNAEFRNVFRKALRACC", "experiment": "Binding affinity to dopamine D4 receptor (unknown origin) at 10 uM", "method_in_brief": "as §1"}, "[2]": {"target": "DAT (sodium-dependent dopamine transporter) (Homo sapiens, UniProt Q01959)", "sequence (Q01959 whole entry)": "as the sequence (Q01959 whole entry) above", "experiment": "Inhibition of DAT (unknown origin) at 10 uM relative to control", "method_in_brief": "as §1"}, "D(3) dopamine receptor": {"target": "D(3) dopamine receptor (Homo sapiens, UniProt P35462)", "sequence (P35462 whole entry)": "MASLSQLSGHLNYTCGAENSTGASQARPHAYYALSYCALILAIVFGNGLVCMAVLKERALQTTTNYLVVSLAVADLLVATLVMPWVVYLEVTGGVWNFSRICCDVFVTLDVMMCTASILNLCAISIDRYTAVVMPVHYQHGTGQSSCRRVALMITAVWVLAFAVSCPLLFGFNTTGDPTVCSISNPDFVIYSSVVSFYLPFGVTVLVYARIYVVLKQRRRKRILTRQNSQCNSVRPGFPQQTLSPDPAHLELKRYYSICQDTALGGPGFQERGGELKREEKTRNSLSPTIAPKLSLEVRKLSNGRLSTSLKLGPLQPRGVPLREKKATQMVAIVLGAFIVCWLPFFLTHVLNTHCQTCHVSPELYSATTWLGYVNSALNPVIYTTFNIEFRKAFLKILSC", "experiment": "Binding affinity to dopamine D3 receptor (unknown origin) at 10 uM", "type": "ADME", "method_in_brief": "as §1"}, "D(1A) dopamine receptor": {"target": "D(1A) dopamine receptor (Homo sapiens, UniProt P21728)", "sequence (P21728 whole entry)": "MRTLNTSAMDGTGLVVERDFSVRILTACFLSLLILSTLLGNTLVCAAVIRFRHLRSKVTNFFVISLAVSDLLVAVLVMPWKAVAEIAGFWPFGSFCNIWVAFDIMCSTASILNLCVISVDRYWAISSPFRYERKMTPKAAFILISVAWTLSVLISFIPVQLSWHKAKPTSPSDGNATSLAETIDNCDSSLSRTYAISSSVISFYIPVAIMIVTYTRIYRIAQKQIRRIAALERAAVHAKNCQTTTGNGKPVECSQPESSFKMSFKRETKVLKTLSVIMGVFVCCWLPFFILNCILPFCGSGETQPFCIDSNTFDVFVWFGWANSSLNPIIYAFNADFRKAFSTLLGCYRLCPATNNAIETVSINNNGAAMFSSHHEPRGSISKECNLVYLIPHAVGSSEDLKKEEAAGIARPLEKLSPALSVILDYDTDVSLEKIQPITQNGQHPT", "experiment": "Binding affinity to dopamine D1 receptor (unknown origin) at 10 uM", "method_in_brief": "as §1"}, "Histamine H1 receptor": {"target": "Histamine H1 receptor (Homo sapiens, UniProt P35367)", "sequence (P35367 whole entry)": "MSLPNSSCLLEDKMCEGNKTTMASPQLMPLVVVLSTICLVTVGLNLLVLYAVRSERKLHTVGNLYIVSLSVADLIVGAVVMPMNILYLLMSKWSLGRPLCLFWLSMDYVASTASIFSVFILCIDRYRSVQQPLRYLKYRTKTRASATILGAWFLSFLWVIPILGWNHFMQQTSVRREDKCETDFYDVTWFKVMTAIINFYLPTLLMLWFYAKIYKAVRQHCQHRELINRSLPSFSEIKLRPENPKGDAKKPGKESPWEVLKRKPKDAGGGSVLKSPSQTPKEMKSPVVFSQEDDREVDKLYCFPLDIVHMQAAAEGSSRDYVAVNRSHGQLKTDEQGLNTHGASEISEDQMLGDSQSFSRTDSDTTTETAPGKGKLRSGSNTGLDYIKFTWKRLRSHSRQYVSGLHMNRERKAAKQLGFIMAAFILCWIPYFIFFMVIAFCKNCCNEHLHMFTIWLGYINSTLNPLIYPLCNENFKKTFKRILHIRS", "experiment": "Inhibition of H1R (unknown origin)"}, "[3]": {"experiment": "Drug uptake in C57 mouse brain at 10 mg/kg, ip measured after 1 hrs by LC-MS/MS analysis", "type": "ADME, organism-based", "conditions": "in vivo; call rule not given here", "method_in_brief": "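Eight-week-old male and female C57 mice (~20 g) received a single 10 mg/kg i.p. dose in ethanol 2.5%, DMSO 2.5%, Tween 80 5%, PEG 400 25% and PBS 65%. Brains were taken after cardiac perfusion at 0–48 h. Tissue was homogenized in PBS (1:3 w/v), extracted with acetonitrile containing internal standard, and quantified by LC-MS/MS against matrix-matched calibration curves. n = 2–4.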"}, "MDA-MB-231": {"test_system": "MDA-MB-231", "experiment": "Cytotoxicity against human MDA-MB-231 cells assessed as reduction in cell viability incubated for 48 hrs by MTT assay", "type": "functional, cell-based", "conditions": "MDA-MB-231, 48 h", "method_in_brief": "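MTT assay in MDA-MB-231 cells grown in DMEM with 10% heat-inactivated FBS at 37 °C and 5% CO2. Cells were seeded at 8000 per well, left 24 h, then exposed for 48 h to 0–25 μM in DMEM with 2% FBS (final DMSO 0.1%). MTT (0.5 mg/mL) was added for 2 h, formazan was dissolved in DMSO and read at 570 nm. Runs were in triplicate and IC50 was derived from the curves.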"}, "D(1B) dopamine receptor": {"target": "D(1B) dopamine receptor (Homo sapiens, UniProt P21918)", "sequence (P21918 whole entry)": "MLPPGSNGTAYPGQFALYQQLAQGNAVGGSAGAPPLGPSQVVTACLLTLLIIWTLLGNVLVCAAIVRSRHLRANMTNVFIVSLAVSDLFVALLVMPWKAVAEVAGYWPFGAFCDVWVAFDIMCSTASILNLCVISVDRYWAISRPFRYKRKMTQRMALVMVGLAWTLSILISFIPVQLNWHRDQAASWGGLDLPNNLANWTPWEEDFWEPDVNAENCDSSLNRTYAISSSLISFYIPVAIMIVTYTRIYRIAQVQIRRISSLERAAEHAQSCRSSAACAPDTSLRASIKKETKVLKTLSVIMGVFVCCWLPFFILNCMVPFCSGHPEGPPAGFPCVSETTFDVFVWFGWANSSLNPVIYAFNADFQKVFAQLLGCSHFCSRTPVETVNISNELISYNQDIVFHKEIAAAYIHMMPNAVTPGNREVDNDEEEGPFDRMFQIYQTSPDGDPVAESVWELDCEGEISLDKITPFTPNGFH", "experiment": "Binding affinity to dopamine D5 receptor (unknown origin) at 10 uM", "method_in_brief": "as §1"}},
  "note": "pIC50, pKi: −log10 of the molar value.",
  "data": [
    {"smiles": "O=C(NCCCCC(c1ccc(F)cc1)c1ccc(F)cc1)Nc1ccc(Cl)cc1", "values": [
      {"measurement": "Activity", "setting": "D(2) dopamine receptor", "value": "Not Active"},
      {"measurement": "pKi", "setting": "[1]", "value": 7.82},
      {"measurement": "Activity", "setting": "D(4) dopamine receptor", "value": "Not Active"},
      {"measurement": "inhibition at 10 µM", "setting": "[2]", "value": 82, "unit": "%"},
      {"measurement": "Activity", "setting": "D(3) dopamine receptor", "value": "Not Active"},
      {"measurement": "Activity", "setting": "D(1A) dopamine receptor", "value": "Not Active"},
      {"measurement": "inhibition (INH)", "setting": "Histamine H1 receptor", "value": "Active"},
      {"measurement": "Drug uptake", "setting": "[3]", "value": "Active"},
      {"measurement": "pIC50", "setting": "MDA-MB-231", "value": 5.11},
      {"measurement": "Activity", "setting": "D(1B) dopamine receptor", "value": "Not Active"}
    ]}
  ]
}
